Among the data in ChEMBL document CHEMBL1926557 (Bioorg Med Chem, 2012) are IC50 and Activity values, retold here.

What is called IC50 is the concentration needed to halve the response being measured.

The nature of series [1]: Antineuroinflammatory activity in LPS-stimulated rat microglia cells assessed as inhibition of PMA-stimulated TXB2 release preincubated for 15 mins measured 70 mins after PMA challenge. The series is classed as functional. The gist of the method: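 Rat neonatal microglia (2 × 10^5 cells/well) primed with E. coli LPS 0.3 ng/mL for 17 h in DMEM + 10% FBS + penicillin/streptomycin at 35.9 °C, 5% CO2. Cells washed with warm HBSS, pre-exposed to compound (0.01–10 µM) or DMSO vehicle, then triggered with PMA 1 µM. TXB2 in supernatant quantified by EIA. Triplicate wells, 1 mL final volume, 2–4 experiments. IC50 derived.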

The nature of series [2]: Cytotoxicity against rat microglia cells after 90 mins by LDH release assay. In kind it is cell-based. Conditions: 1.5 h. In a few lines: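 Short-term viability of PMA (1 µM)-stimulated rat microglia measured by LDH release, given as percent of total LDH. Total LDH is released LDH plus the intracellular LDH from cells lysed with 0.1% Triton X-100. LDH50 is the concentration causing release of 50% of total LDH. Data from 3–4 experiments.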
Background: LDH in the medium is a marker of cell lysis.

Series [3] can be described thus: Cytotoxicity against rat microglia cells assessed as cell viability after 18 hrs by WST-1 assay. In kind it is cell-based. The gist of the method:
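Rat neonatal microglia (10,000 cells/well) plated in LPS-free wells in FBS-free DMEM with penicillin/streptomycin. Compound (0.1–10 µM final) or DMSO vehicle added for 18 h at 36 °C, 5% CO2. WST-1 then added for 2 h, and formazan read at 450 nm against a 620 nm reference. Treated wells compared with vehicle, significance at p < 0.05.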
(Tetrazolium assays rely on reduction of a dye to a coloured formazan, in cell work by metabolically active cells.)

The nature of series [4]: Antineuroinflammatory activity in LPS-stimulated rat microglia cells assessed as inhibition of PMA-stimulated superoxide anion release preincubated for 15 mins measured 70 mins after PMA challenge. The series is classed as functional. The gist of the method:
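Rat neonatal microglia (2 × 10^5 cells/well) primed with E. coli LPS 0.3 ng/mL for 17 h in DMEM + 10% FBS + penicillin/streptomycin at 35.9 °C, 5% CO2. Cells washed with warm HBSS, pre-exposed to compound (0.01–10 µM) or DMSO vehicle, then triggered with PMA 1 µM. Superoxide measured as superoxide dismutase-inhibitable reduction of ferricytochrome c. Triplicate wells, 2–4 experiments. IC50 derived.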

For the molecule `[C-]#[N+]C(C)(C)C[C@@H]1C[C@H](C)[C@H]2CC[C@H](C)[C@@]3([N+]#[C-])CCC(=O)[C@@H]1[C@H]23`, the IC50 in series [1] (read-out: IC50) is 1.43 µM; in series [2], > 10 µM; in series [4] it was > 10 µM. In series [3], the Activity entry is “Non-toxic”.

Regarding `[C-]#[N+][C@@]1(C)CC[C@H]2[C@H]3[C@@H](C(=C)CC[C@H]31)[C@H](CC(=C)C)C[C@@H]2C`, the IC50 is 1.72 µM in series [1] (read-out: IC50), > 10 µM in series [2] and > 10 µM in series [4]. The Activity entry in series [3] is recorded as “Non-toxic”.

For the molecule `[C-]#[N+][C@@]12CCC(=C)[C@H]3[C@H](CC(C)(C)NC=O)C[C@H](C)[C@@H](CC[C@@H]1C)[C@@H]32`, the figures for the IC50 in series [1] (read-out: IC50), in series [2] and in series [4] were 1.48 µM, > 10 µM and > 10 µM, respectively. The Activity result in series [3] is given as “Non-toxic”.

Regarding `[C-]#[N+][C@@]12CCC(=C)[C@H]3[C@H](CC(C)(C)NC(=O)CN4CCC4=O)C[C@H](C)[C@@H](CC[C@@H]1C)[C@@H]32` [MONAMPHILECTINE A], the IC50 in series [1] (read-out: IC50) is 4.69 µM; in series [2], > 10 µM; in series [4], > 10 µM. Moreover, the Activity result in series [3] is listed as “Non-toxic”.

For the molecule `[C-]#[N+]C(C)(C)C[C@@H]1C[C@H](C)[C@H]2CC[C@](C)([N+]#[C-])[C@@H]3CCC(=C)[C@@H]1[C@H]23`, the IC50 in series [1] (read-out: IC50) was 0.2 µM; in series [2] it was > 10 µM; in series [4], > 10 µM. In addition, the Activity result in series [3] is listed as “Non-toxic”.

Regarding `C=C1CC[C@@]2(NC=O)[C@H]3[C@H](CC[C@@H]2C)[C@@H](C)C[C@@H](CC(C)(C)NC=O)[C@H]13`, the IC50 in series [1] (read-out: IC50) is 3.14 µM; in series [2], > 10 µM; in series [4], > 10 µM. Also, in series [3], the Activity result is “Non-toxic”.

For the molecule `CC(=O)Oc1ccccc1C(=O)O` [ASPIRIN], the IC50 in series [1] (read-out: IC50) worked out at 3.12 µM.

For `[C-]#[N+]C(C)(C)C[C@@H]1C[C@H](C)[C@H]2CC[C@H](C)[C@@]3([N+]#[C-])CCC(=C)[C@@H]1[C@H]23` [DIISOCYANOAMPHILECTENE], the results for the IC50 in series [1] (read-out: IC50), in series [2] and in series [4] were 0.23 µM, > 10 µM and > 10 µM, respectively. Besides, in series [3], the Activity entry is recorded as “Non-toxic”.

Regarding `CC(C(=O)O)c1ccc(-c2ccccc2)c(F)c1` (stereo not given) [FLURBIPROFEN], the IC50 in series [1] (read-out: IC50(app)) was found to be 0.1 µM.
